Laboratory results reported in ChEMBL document CHEMBL5126676, “Identification of Inhibitors of the Schistosoma mansoni VKR2 Kinase Domain” (ACS Med Chem Lett, 2022).
One block for each compound: values may come before it. Calls of active or inactive are those of the source. The calls are words filed in the database; no cut-off is given here.

How the values were obtained:
Venus kinase receptor 2 [1] = target: T1, Venus kinase receptor 2 (Schistosoma mansoni, UniProt D5JEH1); test: Binding affinity to Schistosoma mansoni N-terminal His6-tagged full-length VKR2 kinase domain expressed in baculovirus infected Sf9 insect cells in presence of ATPgammaS by SPR analysis
Schistosoma mansoni [2] = test: Antischistosomal activity against adult Schistosoma mansoni assessed as reduction in worm motility at 10 uM measured after 2 to 24 hrs by worm assay; assay type: functional, organism-based; details: time 2-24 hrs
Summary of the method: (§1)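 Ex vivo adult S. mansoni were incubated with 10 μM compound. Average worm motility per well was recorded by WormAssay over time at 2, 5 and 24 h. Three to five biological assays. Significance was tested by two-tailed Student's t-test.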

Schistosoma mansoni [3] = test: Antischistosomal activity against adult Schistosoma mansoni assessed as reduction in worm movement at 10 uM measured after 2 to 24 hrs by inverted microscopy; assay type: functional, organism-based; details: time 2-24 hrs
Summary of the method: (§2)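 Adult S. mansoni worms exposed ex vivo to 10 μM compound. Observed at 2, 5 and 24 h and scored with an observation-based severity system. Descriptors recorded: degenerating, uncoordinated, slow, on sides (no adherence to the well floor by oral or ventral sucker), and tegument blebs. Three to five biological singleton assays.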

Venus kinase receptor 2 [4] = target: T1, Venus kinase receptor 2; test: Inhibition of Schistosoma mansoni N-terminal His6-tagged full-length VKR2 kinase domain expressed in baculovirus infected Sf9 insect cells assessed as reduction in autophosphorylation measured after 30 mins in presence of ATP by ADP-glo kinase assay
Summary of the method: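 Autophosphorylation of the SmVKR2 kinase domain, used as the read-out because no substrate is known, with 10 μM ATP. Concentration–response curves were run in triplicate, and IC50 was fitted from them; the paper plots mean ± SD.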

Schistosoma mansoni [5] = test: Antischistosomal activity against adult Schistosoma mansoni assessed as loss of worm ability to adhere to well floor at 10 uM measured after 2 hrs by inverted microscopy; assay type: functional, organism-based; summary of the method: as §2
Schistosoma mansoni [6] = test: Antischistosomal activity against adult Schistosoma mansoni assessed as reduction in worm motility at 10 uM measured after 2 hrs by inverted microscopy; assay type: functional, organism-based; summary of the method: as §2
Schistosoma mansoni [7] = test: Antischistosomal activity against adult Schistosoma mansoni assessed as damage to the tegument by measuring bubbling at 10 uM measured after 24 hrs by inverted microscopy; assay type: functional, organism-based; summary of the method: as §2
Schistosoma mansoni [8] = test: Antischistosomal activity against adult Schistosoma mansoni assessed as reduction in worm motility at 10 uM by worm assay; assay type: functional, organism-based; details: time 2-24 hrs, TDE = time-dependent effect; summary of the method: as §1
Schistosoma mansoni [9] = test: Antischistosomal activity against adult Schistosoma mansoni assessed as worm degeneration at 10 uM measured after 24 hrs by inverted microscopy; assay type: functional, organism-based; summary of the method: as §2
Schistosoma mansoni [10] = test: Antischistosomal activity against adult Schistosoma mansoni assessed as damage to the tegument by measuring blebbing at 10 uM measured after 24 hrs by inverted microscopy; assay type: functional, organism-based; summary of the method: as §2

T1 sequence (D5JEH1 whole entry, the tested form may be a part): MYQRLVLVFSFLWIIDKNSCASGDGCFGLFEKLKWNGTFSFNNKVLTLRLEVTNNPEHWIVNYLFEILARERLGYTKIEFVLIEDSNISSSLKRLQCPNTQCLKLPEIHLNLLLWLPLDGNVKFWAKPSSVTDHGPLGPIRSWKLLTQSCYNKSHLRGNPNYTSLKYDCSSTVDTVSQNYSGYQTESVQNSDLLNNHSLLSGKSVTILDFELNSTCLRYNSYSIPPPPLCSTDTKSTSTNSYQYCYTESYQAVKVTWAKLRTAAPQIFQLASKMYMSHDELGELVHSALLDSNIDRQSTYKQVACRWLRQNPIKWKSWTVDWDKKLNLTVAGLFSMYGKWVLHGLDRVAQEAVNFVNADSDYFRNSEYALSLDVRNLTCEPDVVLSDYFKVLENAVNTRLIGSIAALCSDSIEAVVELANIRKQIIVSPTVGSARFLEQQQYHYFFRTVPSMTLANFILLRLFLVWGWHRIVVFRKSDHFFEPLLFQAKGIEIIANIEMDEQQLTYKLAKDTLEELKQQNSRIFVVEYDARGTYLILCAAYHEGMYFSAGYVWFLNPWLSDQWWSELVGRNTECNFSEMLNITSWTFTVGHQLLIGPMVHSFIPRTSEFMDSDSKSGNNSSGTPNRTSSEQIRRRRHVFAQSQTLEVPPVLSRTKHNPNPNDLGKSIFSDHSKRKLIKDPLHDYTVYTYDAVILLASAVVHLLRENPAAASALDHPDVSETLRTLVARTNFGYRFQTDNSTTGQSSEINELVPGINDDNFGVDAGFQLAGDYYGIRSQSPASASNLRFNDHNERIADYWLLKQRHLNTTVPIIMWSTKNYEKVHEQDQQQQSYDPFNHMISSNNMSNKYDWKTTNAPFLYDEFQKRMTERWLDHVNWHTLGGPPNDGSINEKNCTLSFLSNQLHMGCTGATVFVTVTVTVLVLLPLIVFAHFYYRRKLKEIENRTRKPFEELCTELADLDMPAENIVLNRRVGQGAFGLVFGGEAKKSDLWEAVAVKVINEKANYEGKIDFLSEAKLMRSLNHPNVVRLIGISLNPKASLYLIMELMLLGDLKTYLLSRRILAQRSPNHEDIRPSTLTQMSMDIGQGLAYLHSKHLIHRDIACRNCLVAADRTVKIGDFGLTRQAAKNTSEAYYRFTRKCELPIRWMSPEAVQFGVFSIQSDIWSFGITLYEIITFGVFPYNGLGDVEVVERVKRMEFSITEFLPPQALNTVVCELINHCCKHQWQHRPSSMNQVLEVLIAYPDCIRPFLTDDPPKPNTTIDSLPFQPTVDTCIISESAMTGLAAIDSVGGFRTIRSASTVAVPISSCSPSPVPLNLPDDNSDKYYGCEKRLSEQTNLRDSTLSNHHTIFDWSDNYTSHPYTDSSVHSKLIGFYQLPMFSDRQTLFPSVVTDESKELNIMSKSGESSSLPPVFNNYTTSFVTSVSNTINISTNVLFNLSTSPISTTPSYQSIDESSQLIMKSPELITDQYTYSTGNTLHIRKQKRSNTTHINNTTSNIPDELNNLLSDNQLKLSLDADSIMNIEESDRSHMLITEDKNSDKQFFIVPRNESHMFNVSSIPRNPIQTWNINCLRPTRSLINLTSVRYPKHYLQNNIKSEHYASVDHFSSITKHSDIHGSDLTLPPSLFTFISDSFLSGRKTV

SMILES: Nc1n[nH]c2cnc(-c3ccccc3)cc12
Kd (Venus kinase receptor 2 [1]): 47 µM

Kd (Venus kinase receptor 2 [1]): 170 µM
SMILES: O=C(Nc1n[nH]c2cnc(-c3ccc(O)cc3)cc12)C1CC1
Activity (Schistosoma mansoni [2]): Active
Activity (Schistosoma mansoni [3]): Active

SMILES: NC(=O)Nc1sc(-c2ccc(F)cc2)cc1C(N)=O
Kd (Venus kinase receptor 2 [1]): 16 µM

SMILES: Cc1n[nH]c2cc(Nc3ccnc(Nc4cccc(CN5CCOCC5)c4)n3)ccc12
Kd (Venus kinase receptor 2 [1]): 39 µM

SMILES: CNC(=O)c1ccccc1Nc1nc(Nc2cccc(CS(C)(=O)=O)c2)ncc1C
IC50 (Venus kinase receptor 2 [4]): 6.47 µM
Kd (Venus kinase receptor 2 [1]): 0.44 µM

SMILES: NCCNS(=O)(=O)c1ccc(-c2ccnc3[nH]ccc23)cc1
Kd (Venus kinase receptor 2 [1]): 2.53 µM

SMILES: Cc1cccc(Nc2nc(N[C@H]3CCCC[C@H]3N)ncc2C(N)=O)c1
IC50 (Venus kinase receptor 2 [4]): 5.69 µM
Kd (Venus kinase receptor 2 [1]): 1.96 µM
Activity (Schistosoma mansoni [2]): Active
Activity (Schistosoma mansoni [3]): Active

SMILES: Cc1cccc(Nc2nc(NCCN)ncc2C(N)=O)c1
Kd (Venus kinase receptor 2 [1]): 4.5 µM

SMILES: CN(C)CCNS(=O)(=O)c1ccc(-c2ccnc3[nH]ccc23)cc1
Kd (Venus kinase receptor 2 [1]): 8.2 µM

SMILES: CS(=O)(=O)Nc1ccc(-c2ccnc3[nH]ccc23)cc1
Kd (Venus kinase receptor 2 [1]): 7.8 µM

SMILES: Nc1nc(N)c2nc(-c3ccccc3)[nH]c2n1
Kd (Venus kinase receptor 2 [1]): 82 µM

SMILES: CC(C)Oc1ccc2c(-c3ccnc(Nc4ccc(N5CCN(C)CC5)cc4)n3)cnn2n1
Activity (Schistosoma mansoni [5]): Active
Activity (Schistosoma mansoni [6]): Active
Activity (Schistosoma mansoni [7]): Active
IC50 (Venus kinase receptor 2 [4]): 20.1 µM
Activity (Schistosoma mansoni [8]): Tde
Kd (Venus kinase receptor 2 [1]): 3.4 µM
Activity (Schistosoma mansoni [9]): Active
Activity (Schistosoma mansoni [10]): Active
